This note sets out measurements from ChEMBL document CHEMBL1955865, “Synthesis of novel spirooxindole derivatives by one pot multicomponent reaction and their antimicrobial activity” (2012).

Structures are written as SMILES. Converted amounts (≈) assume the structure as drawn. The source made the active and inactive calls. The calls are words filed in the database; no cut-off is given here. A value given as a limit tells only on which side of the number the result lay.

Test system in one test: not listed separately
The test is described as follows: Antifungal activity against Malassezia pachydermatis at 1000 ug/disc after 48 hrs by disc diffusion assay. In kind it is functional.
Conditions: not given
An outline of the steps: (§1)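 Fungal disc diffusion with inoculum from SDA spores (filamentous) or SDB culture (yeast). Test cultures were swabbed on agar, and discs at 1000 µg/disc were left 30 min at room temperature, with a solvent negative control. Plates were incubated 48 h at 27 °C. Zone of inhibition was measured in mm, and the experiment was repeated twice.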
A general note: Agar diffusion results depend on both activity and mobility in agar.
Regarding `Cc1ccc2c(c1)C1(C(=O)N2)C2=C(C(=O)c3ccccc3C2=O)C2CCCN21` (stereo not given), the inhibition zone (IZ) is 9 mm.
The same measure, in the same setting: then `CN1CC2=C(C(=O)c3ccccc3C2=O)C12C(=O)c1ccccc1C2=O`, with “inactive”.

The subject of another test is Candida albicans. In words: Antifungal activity against Candida albicans MTCC 227 at 1000 ug/disc after 48 hrs by disc diffusion assay. In kind it is functional.
Conditions: not given
The method in brief: as §1
Take `Cc1ccc2c(c1)C1(C(=O)N2)C2=C(C(=O)c3ccccc3C2=O)C2CCCN21` (stereo not given): the “inhibition zone (IZ)” value is “inactive”.
On the same count and under the same terms, the same measure for `CN1CC2=C(C(=O)c3ccccc3C2=O)C12C(=O)c1ccccc1C2=O`: “inactive”.

Another test concerns Botrytis cinerea. In words: Antifungal activity against Botrytis cinerea at 1000 ug/disc after 48 hrs by disc diffusion assay. In kind it is functional. Particulars: read-out: IZ. An outline of the steps:
as §1
Turning to `Cc1ccc2c(c1)C1(C(=O)N2)C2=C(C(=O)c3ccccc3C2=O)C2CCCN21` (stereo not given), the zone of inhibition at 1000 µg/disc amounted to 9 mm.
The same measure, in the same setting: the same measure for `CN1CC2=C(C(=O)c3ccccc3C2=O)C12C(=O)c1ccccc1C2=O`: 9 mm.

For a further test, the system named is Staphylococcus aureus. In words: Antibacterial activity against Staphylococcus aureus MTCC 96 after 24 hrs by twofold serial dilution method. In kind it is functional. The following applies: MTCC 96, 24 h. An outline of the steps: (§2)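 Bacteria grown in Mueller Hinton broth for 24 h at 37 °C and diluted to about 10^4 CFU/ml. Compound in 2% DMSO was serially diluted two-fold (1000 to 15.62 µg/ml) in medium in 96-well plates and inoculated. Plates were incubated 24 h at 37 °C. 5 µl of broth was spotted onto MHA, and MIC was taken as the lowest concentration with no visible growth on agar.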
With `O=C(O)c1cn(C2CC2)c2cc(N3CCNCC3)c(F)cc2c1=O` [CIPROFLOXACIN], the MIC is under 0.78 µg/mL.

The subject of another test is Staphylococcus aureus. The test is described as follows: Antibacterial activity against methicillin-resistant Staphylococcus aureus after 24 hrs by twofold serial dilution method. In kind it is functional.
Conditions: not given
The method in brief:
(§3)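 Broth microdilution in MHB following the standard bacterial reference method. Compound was dissolved in DMSO (2%) and serially diluted two-fold from 1000 to 15.62 µg/ml in 96-well plates, with an inoculum of about 10^4 CFU/ml. Streptomycin and ciprofloxacin were positive controls. After 24 h at 37 °C, 5 µl of broth was subcultured on MHA. MIC was the lowest concentration without visible growth on agar.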
In turn, `O=C(O)c1cn(C2CC2)c2cc(N3CCNCC3)c(F)cc2c1=O` [CIPROFLOXACIN] gave an MIC of over 100 µg/mL.

The subject of the next test is Micrococcus luteus. In words: Antibacterial activity against Micrococcus luteus after 24 hrs by twofold serial dilution method. In kind it is functional.
Conditions: not given
An outline of the steps: as §2
As for `O=C(O)c1cn(C2CC2)c2cc(N3CCNCC3)c(F)cc2c1=O` [CIPROFLOXACIN], the MIC is over 100 µg/mL.

For another test, the system named is Klebsiella aerogenes. The test is described as follows: Antibacterial activity against Enterobacter aerogenes MTCC 111 after 24 hrs by twofold serial dilution method. Particulars: MTCC 111, 24 h. In kind it is functional. The method in brief: as §2
In the case of `O=C(O)c1cn(C2CC2)c2cc(N3CCNCC3)c(F)cc2c1=O` [CIPROFLOXACIN], the MIC is under 0.78 µg/mL.

A further test has as its system Proteus vulgaris. The test is described as follows: Antibacterial activity against Proteus vulgaris MTCC 1771 after 24 hrs by twofold serial dilution method. In kind it is functional. The following applies: MTCC 1771, 24 h. The method in brief:
as §2
As for `O=C(O)c1cn(C2CC2)c2cc(N3CCNCC3)c(F)cc2c1=O` [CIPROFLOXACIN], the MIC is under 0.78 µg/mL.

For a further test, the system named is Klebsiella pneumoniae. In words: Antibacterial activity against Klebsiella pneumoniae MTCC 109 after 24 hrs by twofold serial dilution method. In kind it is functional. Particulars: MTCC 109, 24 h. The method in brief: as §2
Turning to `O=C(O)c1cn(C2CC2)c2cc(N3CCNCC3)c(F)cc2c1=O` [CIPROFLOXACIN], the MIC is under 0.78 µg/mL.

The next test deals with Salmonella typhimurium. The test is described as follows: Antibacterial activity against Salmonella Typhimurium MTCC 1251 after 24 hrs by two-fold serial dilution method. In kind it is functional, Salmonella enterica subsp. enterica serovar Typhimurium. The following applies: Salmonella enterica, MTCC 1251, 24 h. The method in brief:
as §2
`O=C(O)c1cn(C2CC2)c2cc(N3CCNCC3)c(F)cc2c1=O` [CIPROFLOXACIN] registered an MIC of over 100 µg/mL.

A further test relates to Salmonella enterica subsp. enterica serovar Paratyphi B. The test is described as follows: Antibacterial activity against Salmonella paratyphi B after 24 hrs by twofold serial dilution method. In kind it is functional.
Conditions: not given
The method in brief: as §3
As to `O=C(O)c1cn(C2CC2)c2cc(N3CCNCC3)c(F)cc2c1=O` [CIPROFLOXACIN], the MIC amounted to 6.25 µg/mL (≈ 18.9 µM).

In another test the test system is Staphylococcus aureus. The test is described as follows: Antibacterial activity against Staphylococcus aureus MTCC 96 at 1000 ug/disc after 24 hrs by disc diffusion assay. In kind it is functional. Particulars: MTCC 96, 24 h, read-out: IZ. An outline of the steps:
(§4)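 Disc diffusion on Mueller Hinton agar. Cultures (about 10^4 CFU/ml) were swabbed on and dried 10 min. Discs loaded at 1000 µg/disc were left 30 min at room temperature for diffusion, with a solvent negative control. Plates were incubated 24 h at 37 °C. Inhibition zones were measured in mm, and the experiment was done twice.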
For the compound `Cc1ccc2c(c1)C1(C(=O)N2)C2=C(C(=O)c3ccccc3C2=O)C2CCCN21` (stereo not given), the zone of inhibition at 1000 µg/disc stood at 10 mm.
Same read-out and setting: then `CN1CC2=C(C(=O)c3ccccc3C2=O)C12C(=O)c1ccccc1C2=O`, with 9 mm.

A further test deals with Staphylococcus aureus. In words: Antibacterial activity against methicillin-resistant Staphylococcus aureus at 1000 ug/disc after 24 hrs by disc diffusion assay. In kind it is functional.
Conditions: not given
The method in brief: (§5)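 Disc diffusion on Mueller Hinton agar. Bacteria were grown 24 h at 37 °C in MHB and diluted to about 10^4 CFU/ml, swabbed onto plates and dried 10 min. Discs were loaded at 1000 μg/disc and held 30 min at room temperature for diffusion. Solvent served as negative control. After 24 h at 37 °C, inhibition zones were read in mm; run twice.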
`CN1CC2=C(C(=O)c3ccccc3C2=O)C12C(=O)c1ccccc1C2=O`: the “inhibition zone (IZ)” value was “inactive”.

The same test, now with this note: read-out: IZ.
For the compound `Cc1ccc2c(c1)C1(C(=O)N2)C2=C(C(=O)c3ccccc3C2=O)C2CCCN21` (stereo not given), the zone of inhibition at 1000 µg/disc came out at 8 mm.

Another test has as its system Micrococcus luteus. In words: Antibacterial activity against Micrococcus luteus at 1000 ug/disc after 24 hrs by disc diffusion assay. In kind it is functional. Particulars: read-out: IZ. An outline of the steps: as §4
`Cc1ccc2c(c1)C1(C(=O)N2)C2=C(C(=O)c3ccccc3C2=O)C2CCCN21` (stereo not given): the zone of inhibition at 1000 µg/disc was 11 mm.
On to `CN1CC2=C(C(=O)c3ccccc3C2=O)C12C(=O)c1ccccc1C2=O`, for which the zone of inhibition at 1000 µg/disc is 8 mm.

The next test concerns Klebsiella aerogenes. The test is described as follows: Antibacterial activity against Enterobacter aerogenes MTCC 111 at 1000 ug/disc after 24 hrs by disc diffusion assay. In kind it is functional. Particulars: MTCC 111, 24 h, read-out: IZ. An outline of the steps:
as §4
As to `Cc1ccc2c(c1)C1(C(=O)N2)C2=C(C(=O)c3ccccc3C2=O)C2CCCN21` (stereo not given), the zone of inhibition at 1000 µg/disc stood at 9 mm.
Same read-out and setting: then `CN1CC2=C(C(=O)c3ccccc3C2=O)C12C(=O)c1ccccc1C2=O`, with 8 mm.

The next test deals with Proteus vulgaris. The test is described as follows: Antibacterial activity against Proteus vulgaris MTCC 1771 at 1000 ug/disc after 24 hrs by disc diffusion assay. The following applies: MTCC 1771, 24 h, read-out: IZ. In kind it is functional. The method in brief:
as §4
Take `Cc1ccc2c(c1)C1(C(=O)N2)C2=C(C(=O)c3ccccc3C2=O)C2CCCN21` (stereo not given): the zone of inhibition at 1000 µg/disc worked out at 9 mm.
Same read-out and setting: the same measure for `CN1CC2=C(C(=O)c3ccccc3C2=O)C12C(=O)c1ccccc1C2=O`: 8 mm.

A further test has as its system Klebsiella pneumoniae. The test is described as follows: Antibacterial activity against Klebsiella pneumoniae MTCC 109 at 1000 ug/disc after 24 hrs by disc diffusion assay. In kind it is functional. Particulars: MTCC 109, 24 h, read-out: IZ. The method in brief:
as §4
Regarding `Cc1ccc2c(c1)C1(C(=O)N2)C2=C(C(=O)c3ccccc3C2=O)C2CCCN21` (stereo not given), the zone of inhibition at 1000 µg/disc was found to be 10 mm.
The same measure, in the same setting: then `CN1CC2=C(C(=O)c3ccccc3C2=O)C12C(=O)c1ccccc1C2=O`, with 9 mm.

In the next test the test system is Salmonella typhimurium. In words: Antibacterial activity against Salmonella Typhimurium MTCC 1251 at 1000 ug/disc after 24 hrs by disc diffusion assay. In kind it is functional, Salmonella enterica subsp. enterica serovar Typhimurium. The following applies: Salmonella enterica, MTCC 1251, 24 h; read-out: IZ. An outline of the steps: as §4
For `Cc1ccc2c(c1)C1(C(=O)N2)C2=C(C(=O)c3ccccc3C2=O)C2CCCN21` (stereo not given), the zone of inhibition at 1000 µg/disc is 11 mm.
On the same count and under the same terms, then `CN1CC2=C(C(=O)c3ccccc3C2=O)C12C(=O)c1ccccc1C2=O`, with 10 mm.

The next test has as its system Salmonella enterica subsp. enterica serovar Paratyphi B. In words: Antibacterial activity against Salmonella paratyphi B at 1000 ug/disc after 24 hrs by disc diffusion assay. In kind it is functional. Particulars: read-out: IZ. The method in brief:
as §5
With `Cc1ccc2c(c1)C1(C(=O)N2)C2=C(C(=O)c3ccccc3C2=O)C2CCCN21` (stereo not given), the zone of inhibition at 1000 µg/disc came out at 8 mm.
On the same count and under the same terms, the same measure for `CN1CC2=C(C(=O)c3ccccc3C2=O)C12C(=O)c1ccccc1C2=O`: 9 mm.

In general, MIC refers to the lowest concentration found to suppress growth. A low value points to inhibition by little substance.
